In PubChem BioAssay one finds viability, differential viability (reversal) and inhibition data, which are given here for 20 molecules.

SMILES strings stand for the structures. Calls of active or inactive are those of the source. Unless noted, no stated cut-off is given here; in the data, active means inhibition above about 31%; inactive means the rest.

Assay [1] can be described thus: HUVEC growth inhibition – cell-based, human, primary screen (AID 575;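 active means viability at or below 30% in both replicate assays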;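 further: 100% = median of untreated cell wells with 0.1% DMSO on each plate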). The following applies: HUVEC proliferation, CellTiter-Glo luminescence, 72 h; at 10 µM; stronger effect = lower value. Put shortly: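 System – primary HUVEC, no more than 12 passages · Medium – Low-serum (2% FBS) EBM, supplemented · Times – 72 h exposure, 37 °C, 5% CO2, 30 min RT equilibration · Measured by – luminescent ATP assay · Read-out – % viability relative to median vehicle-well signal on each plate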

The nature of assay [2]: H69AR cell proliferation blockers – human, duplicate replicates, primary screen (AID 580;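 active means viability at or under a set limit in both replicates, limit being median viability minus 3 SD, cut at about 48% in these data, passing the limit was not always enough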;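 further: 100% = mean luminescence of untreated wells and 0% = no signal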). Particulars: H69AR lung tumor cells viability, ATP luminescence, 72 h; at 10 µM; stronger effect = lower value.
Assay [3] can be described thus: MRP1 drug-resistance reversers in H69AR cells – cell-based, doxorubicin co-treatment, pilot screen (AID 601;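 active means viability loss from added drug above about 55%, and viability with drug at most 40%, in both replicates, limit read from the data, passing the limit was not always enough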). Particulars: CellTiter-Glo, 72 h, at 10 µM; for differential viability (reversal): stronger effect = higher value. In general terms: ATP-based viability assays read luminescence as a measure of living cells.
Assay [4] is described as follows: yeast transport mutant growth inhibition pilot in 384-well plates, post-Golgi transport modulator project (AID 636). The following applies: absorbance 615 nm, about 18 h, stronger effect = higher value.
Assay [5] can be described thus: growth suppression of yeast trafficking mutant, preliminary HTS, modulators of trafficking downstream of Golgi apparatus project, 1536-format plate, OD 615 nm (AID 637; in the data active means inhibition above about 30%). Particulars: yeast transport mutant growth, absorbance 615 nm, 18 h; stronger effect = higher value.
Where [6] appears, read: H69AR cells + 2 uM doxorubicin, measured here: viability with 2 uM doxorubicin, stronger effect = lower value.
Setting [7] is: H69AR cells, compound alone cytotoxicity.

Usually viability stands for a read-out of living cells in per cent, often relative to untreated cells. What is called inhibition is the relative decrease from the control value, in per cent. `CCOC(=O)c1c(COC(=O)c2ccco2)nc2ccccc2[n+]1[O-]`: the viability in assay [1] is 90.3% (inactive); in assay [2], 87.2% (inactive); in assay [3] (setting [6]) it was 84.6%; in assay [3] (setting [7]), 87.2%. Further, the differential viability (reversal) in assay [3] (H69AR cells + 2 uM doxorubicin) was 2.55% (inactive). Also, the inhibition in assay [4] was -5.73% (inactive); in assay [5], 3.97% (inactive).

Consider `CC(=O)Nc1ccc(NC(=O)c2ccccc2F)cc1`, for which the viability in assay [1] is 110% (inactive); in assay [2], 108% (inactive); in assay [3] (setting [6]) it was 92.2%; in assay [3] (setting [7]), 108%. The differential viability (reversal) in assay [3] (H69AR cells + 2 uM doxorubicin) was 16.1% (inactive). Further, the results for the inhibition in assay [4] and in assay [5] were -1.82% (inactive) and -4.13% (inactive), respectively.

As to `Cc1ccc(CC23CN4CCN(CC(C4)C2O)C3)c(C)c1` (stereo not given), the viability in assay [1] is 109% (inactive); in assay [2], 94.6% (inactive); in assay [3] (setting [6]), 86.1%; in assay [3] (setting [7]), 94.6%. The differential viability (reversal) in assay [3] (H69AR cells + 2 uM doxorubicin) is 8.52% (inactive). Also, the inhibition in assay [4] was -2.37% (inactive); in assay [5], 3.02% (inactive).

For the molecule `Cc1ccc(S(=O)(=O)N(C)CC(=O)NC2CC(C)(C)NC(C)(C)C2)cc1`, the viability in assay [1] is 93.1% (inactive); in assay [2], 96.2% (inactive); in assay [3] (setting [6]) it was 88%; in assay [3] (setting [7]) it was 96.2%. In addition, the differential viability (reversal) in assay [3] (H69AR cells + 2 uM doxorubicin) is 8.25% (inactive). Moreover, the inhibition in assay [4] was -1.04% (inactive); in assay [5], 0.32% (inactive).

For the molecule `COCCN(CC(=O)Nc1ccccc1C)S(=O)(=O)c1ccc(S(=O)(=O)N2CCCC2)cc1`, the viability was 101% (inactive) in assay [1], 95.7% (inactive) in assay [2], 91.5% in assay [3] (setting [6]) and 95.7% in assay [3] (setting [7]). Moreover, in assay [3] (H69AR cells + 2 uM doxorubicin), the differential viability (reversal) is 4.26% (inactive). In addition, the inhibition in assay [4] was -7.2% (inactive); in assay [5] it was 4.13% (inactive).

For the molecule `CCCN(CCC)CCNS(=O)(=O)c1ccc2c(c1)oc(=O)n2C`, the viability was 97.1% (inactive) in assay [1], 105% (inactive) in assay [2], 92.5% in assay [3] (setting [6]) and 105% in assay [3] (setting [7]). For the same molecule, the differential viability (reversal) in assay [3] (H69AR cells + 2 uM doxorubicin) is 12.9% (inactive). Further, the results for the inhibition in assay [4] and in assay [5] were -2.27% (inactive) and -2.06% (inactive), respectively.

`CCOC(=O)N1CCN(C(=O)Nc2ccc(Cl)cc2)CC1`: the viability in assay [1] is 97.7% (inactive); in assay [2], 98.3% (inactive); in assay [3] (setting [6]), 83.4%; in assay [3] (setting [7]) it was 98.3%. Further, the differential viability (reversal) in assay [3] (H69AR cells + 2 uM doxorubicin) was 14.8% (inactive). For the same molecule, the inhibition in assay [4] is -3.55% (inactive); in assay [5], 4.6% (inactive).

For the molecule `CCOc1ccccc1OCCn1nnc2ccccc21`, the viability is 101% (inactive) in assay [1], 98.7% (inactive) in assay [2], 80.3% in assay [3] (setting [6]) and 98.7% in assay [3] (setting [7]). For the same molecule, in assay [3] (H69AR cells + 2 uM doxorubicin), the differential viability (reversal) is 18.4% (inactive). Also, the inhibition in assay [4] is -5.73% (inactive); in assay [5] it was 5.24% (inactive).

For `Cc1cccc(NC(=O)c2oc3c(c2C)C(=O)CC(C)(C)C3)n1`, the viability in assay [1] is 106% (inactive); in assay [2] it was 92.3% (inactive); in assay [3] (setting [6]), 83%; in assay [3] (setting [7]), 92.3%. For the same molecule, the differential viability (reversal) in assay [3] (H69AR cells + 2 uM doxorubicin) was 9.28% (inactive). The inhibition in assay [4] is -6.27% (inactive); in assay [5] it was -3.49% (inactive).

Consider `Cc1ccc(C(=O)Nc2ccc3c(c2)OCO3)o1`, for which the viability in assay [1] is 83% (inactive); in assay [2] it was 69.6% (inactive); in assay [3] (setting [6]) it was 75.3%; in assay [3] (setting [7]) it was 69.6%. Further, the differential viability (reversal) in assay [3] (H69AR cells + 2 uM doxorubicin) was -5.72% (inactive). Also, the figures for the inhibition in assay [4] and in assay [5] were -2.6% (inactive) and -3.81% (inactive), respectively.

Regarding `CCOC(=O)C1CCN(C(=O)CN(Cc2ccccc2)S(C)(=O)=O)CC1`, the viability in assay [1] was 112% (inactive); in assay [2], 92.1% (inactive); in assay [3] (setting [6]), 93.3%; in assay [3] (setting [7]) it was 92.1%. For the same molecule, the differential viability (reversal) in assay [3] (H69AR cells + 2 uM doxorubicin) was -1.19% (inactive). For the same molecule, the figures for the inhibition in assay [4] and in assay [5] were -6.4% (inactive) and 2.7% (inactive), respectively.

`CCN1C(=O)/C(=C/N2CCc3ccccc32)SC1=S`: the viability was 98.3% (inactive) in assay [1], 58.5% (inactive) in assay [2], 61.9% in assay [3] (setting [6]) and 58.5% in assay [3] (setting [7]). Besides, the differential viability (reversal) in assay [3] (H69AR cells + 2 uM doxorubicin) was -3.35% (inactive). Moreover, the inhibition is -2.63% (inactive) in assay [4] and 0.95% (inactive) in assay [5].

As to `O=C(CN1C(=O)COc2ccccc21)NCCCN1CCc2ccccc2C1`, the viability in assay [1] is 83.2% (inactive); in assay [2], 94.8% (inactive); in assay [3] (setting [6]) it was 83.2%; in assay [3] (setting [7]) it was 94.8%. The differential viability (reversal) in assay [3] (H69AR cells + 2 uM doxorubicin) was 11.6% (inactive). Further, the inhibition in assay [4] is -1.69% (inactive); in assay [5], 9.05% (inactive).

For the molecule `Cc1onc(-c2c(Cl)cccc2Cl)c1C(=O)NCCCN1CCOCC1`, the viability in assay [1] was 108% (inactive); in assay [2], 100% (inactive); in assay [3] (setting [6]), 101%; in assay [3] (setting [7]), 100%. Besides, the differential viability (reversal) in assay [3] (H69AR cells + 2 uM doxorubicin) is -1.13% (inactive). In addition, the inhibition in assay [4] was -2.5% (inactive); in assay [5], -2.22% (inactive).

On to `Cc1ccc(C)c(SCC(=O)Nc2nnc(-c3ccccc3)o2)c1`, for which the viability in assay [1] is 48.4% (inactive); in assay [2], 74.9% (inactive); in assay [3] (setting [6]), 75.6%; in assay [3] (setting [7]), 74.9%. For the same molecule, the differential viability (reversal) in assay [3] (H69AR cells + 2 uM doxorubicin) was -0.675% (inactive). In addition, the inhibition in assay [4] is -3.64% (inactive); in assay [5], -1.27% (inactive).

Consider `COC(=O)Cn1c2ccccc2c2nc(C)sc21`, for which the viability in assay [1] is 87.2% (inactive); in assay [2], 92.7% (inactive); in assay [3] (setting [6]) it was 91.5%; in assay [3] (setting [7]), 92.7%. The differential viability (reversal) in assay [3] (H69AR cells + 2 uM doxorubicin) is 1.14% (inactive). In addition, the inhibition in assay [4] was -0.8% (inactive); in assay [5] it was -3.65% (inactive).

Consider `CC(NS(=O)(=O)c1ccc(OCC(=O)N2CCOCC2)c(Cl)c1)c1ccccc1` (stereo not given), for which the viability is 94.9% (inactive) in assay [1], 94.7% (inactive) in assay [2], 94.4% in assay [3] (setting [6]) and 94.7% in assay [3] (setting [7]). Further, the differential viability (reversal) in assay [3] (H69AR cells + 2 uM doxorubicin) was 0.355% (inactive). Further, the figures for the inhibition in assay [4] and in assay [5] were -6.53% (inactive) and 4.76% (inactive), respectively.

As for `Cc1ccc(-c2ccc(/C=N/n3cnnc3)o2)cc1Cl`, the viability in assay [1] is 87.2% (inactive); in assay [2], 101% (inactive); in assay [3] (setting [6]), 96.3%; in assay [3] (setting [7]) it was 101%. The differential viability (reversal) in assay [3] (H69AR cells + 2 uM doxorubicin) is 4.54% (inactive). Further, the results for the inhibition in assay [4] and in assay [5] were -2.08% (inactive) and 86.2% (active), respectively.

Regarding `CC(=O)OC(C(=O)NCc1ccco1)c1cccnc1` (stereo not given), the viability was 104% (inactive) in assay [1], 87% (inactive) in assay [2], 83.6% in assay [3] (setting [6]) and 87% in assay [3] (setting [7]). For the same molecule, the differential viability (reversal) in assay [3] (H69AR cells + 2 uM doxorubicin) is 3.39% (inactive). For the same molecule, the inhibition was -2.08% (inactive) in assay [4] and 2.86% (inactive) in assay [5].

As for `CCOc1ccc(OCC)c(NS(=O)(=O)c2ccc3c(c2)n(C)c(=O)c(=O)n3C)c1`, the viability was 112% (inactive) in assay [1], 95.1% (inactive) in assay [2], 89.7% in assay [3] (setting [6]) and 95.1% in assay [3] (setting [7]). Further, the differential viability (reversal) in assay [3] (H69AR cells + 2 uM doxorubicin) was 5.37% (inactive). The inhibition is -0.13% (inactive) in assay [4] and 1.27% (inactive) in assay [5].
